Measured values: ChEMBL document CHEMBL1126988, “Quinolone antibacterials containing the new 7-[3-(1-aminoethyl)-1- pyrrolidinyl] side chain: the effects of the 1-aminoethyl moiety and its stereochemical configurations on potency and in vivo efficacy” (J Med Chem, 1993)
Converted amounts (≈) assume the structure as drawn.

Experiments:
Type in all cases: functional
Escherichia coli [1] = test: Antibacterial activity in vitro against Escherichia coli Vogel
In short: (§1)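 Standard microtitration broth assay against a panel of 10 Gram-positive and Gram-negative organisms. MIC read in µg/mL and averaged over multiple experiments.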

Escherichia coli [2] = test: Antibacterial activity against Escherichia coli Vogel after oral administration in mouse; conditions: Escherichia coli, po; read-out: PD50
Escherichia coli [3] = test: Antibacterial activity against Escherichia coli Vogel after subcutaneous administration in mouse; conditions: Escherichia coli, sc; read-out: PD50
Enterobacter cloacae = test: Minimum inhibitory concentration in vitro against Enterobacter cloacae MA 2646; conditions: Enterobacter cloacae; read-out: MIC
Enterococcus faecalis = test: Minimum inhibitory concentration was evaluated in vitro against Enterococcus faecalis MGH-2; in short: as §1
Klebsiella pneumoniae = test: Minimum inhibitory concentration was evaluated in vitro against Klebsiella pneumoniae MGH2; in short: as §1
Providencia rettgeri = test: Minimum inhibitory concentration was evaluated in vitro against Providencia rettgeri M1771; conditions: Providencia rettgeri; read-out: MIC; in short: as §1
Pseudomonas aeruginosa = test: Minimum inhibitory concentration was evaluated in vitro against Pseudomonas aeruginosa UI-18; in short: as §1
Staphylococcus aureus [4] = test: Minimum inhibitory concentration was evaluated in vitro against Staphylococcus aureus H 228; in short: as §1
Staphylococcus aureus [5] = test: Minimum inhibitory concentration was evaluated in vitro against Staphylococcus aureus UC 76; in short: as §1
Streptococcus pneumoniae = test: Minimum inhibitory concentration was evaluated in vitro against Streptococcus pneumoniae SV-1; in short: as §1
Streptococcus pyogenes [6] = test: Antibacterial activity measured as mouse protection against Streptococcus pyogenes C 203 after subcutaneous administration; conditions: for ED50: Streptococcus pyogenes, C 203, sc, read-out: PD50
Streptococcus pyogenes [7] = test: Compounds were evaluated in vivo for antibacterial activity for mouse protection against Streptococcus pyogenes C 203 after oral administration; conditions: for ED50: Streptococcus pyogenes, C 203, po, read-out: PD50
Streptococcus pyogenes [8] = test: Minimum inhibitory concentration was evaluated in vitro against Streptococcus pyogenes C 203; in short: as §1
[9] = Escherichia coli, read-out: MIC
[10] = Enterococcus faecalis, read-out: MIC
[11] = Klebsiella pneumoniae, read-out: MIC
[12] = Pseudomonas aeruginosa, read-out: MIC
[13] = Staphylococcus aureus, read-out: MIC
[14] = Streptococcus pneumoniae, read-out: MIC
[15] = Streptococcus pyogenes, read-out: MIC

Compound	MIC (Escherichia coli [1]; [9]) [µg/mL]	ED50 (Escherichia coli [2]) [mg/kg]	ED50 (Escherichia coli [3]) [mg/kg]	MIC (Enterobacter cloacae) [µg/mL]	MIC (Enterococcus faecalis; [10]) [µg/mL]	MIC (Klebsiella pneumoniae; [11]) [µg/mL]	MIC (Providencia rettgeri) [µg/mL]	MIC (Pseudomonas aeruginosa; [12]) [µg/mL]	MIC (Staphylococcus aureus [4]; [13]) [µg/mL]	MIC (Staphylococcus aureus [5]; [13]) [µg/mL]	MIC (Streptococcus pneumoniae; [14]) [µg/mL]	ED50 (Streptococcus pyogenes [6]) [mg/kg]	ED50 (Streptococcus pyogenes [7]) [mg/kg]	MIC (Streptococcus pyogenes [8]; [15]) [µg/mL]	further results
CCNCC1CCN(c2c(F)c(N)c3c(=O)c(C(=O)O)cn(C4CC4)c3c2F)C1 (centres undefined)	0.05 (≈ 0.123 µM)	16	2	0.05 (≈ 0.123 µM)	0.025 (≈ 0.0615 µM)	0.05 (≈ 0.123 µM)	0.1 (≈ 0.246 µM)	0.2 (≈ 0.492 µM)	0.013 (≈ 0.032 µM)	0.003 (≈ 0.00738 µM)	0.003 (≈ 0.00738 µM)	3	5	0.013 (≈ 0.032 µM)	
CCNCC1CCN(c2nc3c(cc2F)c(=O)c(C(=O)O)cn3-c2ccc(F)cc2F)C1 (centres undefined)	0.2 (≈ 0.448 µM)	6	4	0.2 (≈ 0.448 µM)	0.2 (≈ 0.448 µM)	0.4 (≈ 0.896 µM)	0.8 (≈ 1.79 µM)	1.6 (≈ 3.58 µM)	0.1 (≈ 0.224 µM)	0.025 (≈ 0.056 µM)	0.1 (≈ 0.224 µM)	3	8	0.1 (≈ 0.224 µM)	
CCN[C@H](C)[C@H]1CCN(c2nc3c(cc2F)c(=O)c(C(=O)O)cn3-c2ccc(F)cc2F)C1 (racemic)	0.4 (≈ 0.869 µM)	25	13	0.8 (≈ 1.74 µM)	0.2 (≈ 0.434 µM)	0.8 (≈ 1.74 µM)	1.6 (≈ 3.47 µM)	3.1 (≈ 6.73 µM)	0.05 (≈ 0.109 µM)	0.013 (≈ 0.0282 µM)	0.1 (≈ 0.217 µM)	2	2	0.1 (≈ 0.217 µM)	
CNCC1CCN(c2cc3c(cc2F)c(=O)c(C(=O)O)cn3C2CC2)C1 (centres undefined)	0.1 (≈ 0.278 µM)	35	2	0.2 (≈ 0.556 µM)	0.1 (≈ 0.278 µM)	0.2 (≈ 0.556 µM)	0.4 (≈ 1.11 µM)	0.8 (≈ 2.23 µM)	0.2 (≈ 0.556 µM)	0.025 (≈ 0.0696 µM)	0.05 (≈ 0.139 µM)	5	> 50	0.05 (≈ 0.139 µM)	
CN[C@H](C)[C@@H]1CCN(c2c(F)cc3c(=O)c(C(=O)O)cn(C4CC4)c3c2OC)C1	0.1 (≈ 0.248 µM)	12	3	0.1 (≈ 0.248 µM)	0.05 (≈ 0.124 µM)	0.2 (≈ 0.496 µM)	0.4 (≈ 0.991 µM)	3.1 (≈ 7.68 µM)	0.05 (≈ 0.124 µM)	0.013 (≈ 0.0322 µM)	0.013 (≈ 0.0322 µM)	1	4	0.025 (≈ 0.062 µM)	
NCC1CCN(c2c(F)cc3c(=O)c(C(=O)O)cn(C4CC4)c3c2F)C1 (centres undefined)	0.025 (≈ 0.0688 µM)	6	1	0.013 (≈ 0.0358 µM)	0.013 (≈ 0.0358 µM)	0.05 (≈ 0.138 µM)	0.1 (≈ 0.275 µM)	0.2 (≈ 0.55 µM)	0.013 (≈ 0.0358 µM)	0.003 (≈ 0.00826 µM)	0.006 (≈ 0.0165 µM)	0.4	4	0.003 (≈ 0.00826 µM)	
COc1c(N2CCC(C)(CN)C2)c(F)cc2c(=O)c(C(=O)O)cn(C3CC3)c12 (centres undefined)	0.1 (≈ 0.257 µM)	18	3	0.1 (≈ 0.257 µM)	0.025 (≈ 0.0642 µM)	0.2 (≈ 0.514 µM)	0.4 (≈ 1.03 µM)	1.6 (≈ 4.11 µM)	0.025 (≈ 0.0642 µM)	0.006 (≈ 0.0154 µM)	0.013 (≈ 0.0334 µM)	1	5	0.013 (≈ 0.0334 µM)	
CC(N)C1CCN(c2c(F)cc3c(=O)c(C(=O)O)cn(C4CC4)c3c2C(F)(F)F)C1 (stereo in doubt; 36F-R,R)				0.4 (≈ 0.936 µM)			0.8 (≈ 1.87 µM)								MIC (Escherichia coli [1]): 0.8 µg/mL (≈ 1.87 µM); MIC (Enterococcus faecalis): 0.2 µg/mL (≈ 0.468 µM); MIC (Klebsiella pneumoniae): 0.8 µg/mL (≈ 1.87 µM); MIC (Pseudomonas aeruginosa): 6.3 µg/mL (≈ 14.7 µM); MIC (Staphylococcus aureus [4]): 0.1 µg/mL (≈ 0.234 µM); MIC (Staphylococcus aureus [5]): 0.025 µg/mL (≈ 0.0585 µM); MIC (Streptococcus pneumoniae): 0.1 µg/mL (≈ 0.234 µM); PD50 (Streptococcus pyogenes [6]): 2 mg/kg; PD50 (Streptococcus pyogenes [7]): 3 mg/kg; MIC (Streptococcus pyogenes [8]): 0.1 µg/mL (≈ 0.234 µM)
CN[C@H](C)[C@@H]1CCN(c2cc3c(cc2F)c(=O)c(C(=O)O)cn3C2CC2)C1	0.1 (≈ 0.268 µM)			0.2 (≈ 0.536 µM)	0.2 (≈ 0.536 µM)	0.4 (≈ 1.07 µM)	0.8 (≈ 2.14 µM)	1.6 (≈ 4.28 µM)	0.2 (≈ 0.536 µM)	0.05 (≈ 0.134 µM)	0.05 (≈ 0.134 µM)	3	36	0.05 (≈ 0.134 µM)	
CCNC(C)C1CCN(c2cc3c(c(N)c2F)c(=O)c(C(=O)O)cn3C2CC2)C1 (racemic)	0.1 (≈ 0.248 µM)			0.1 (≈ 0.248 µM)	0.05 (≈ 0.124 µM)	0.2 (≈ 0.497 µM)	0.8 (≈ 1.99 µM)	1.6 (≈ 3.98 µM)	0.05 (≈ 0.124 µM)	0.025 (≈ 0.0621 µM)	0.013 (≈ 0.0323 µM)	1		0.013 (≈ 0.0323 µM)	PD50 (Streptococcus pyogenes [7]): 5 mg/kg
C[C@H](N)[C@H]1CCN(c2c(F)c(N)c3c(=O)c(C(=O)O)cn(C4CC4)c3c2F)C1 (stereo in doubt; 32F-S,S)	0.05 (≈ 0.127 µM)			0.05 (≈ 0.127 µM)	0.05 (≈ 0.127 µM)	0.1 (≈ 0.255 µM)	0.4 (≈ 1.02 µM)	0.4 (≈ 1.02 µM)	0.025 (≈ 0.0637 µM)		0.025 (≈ 0.0637 µM)	7	> 25		MIC (Staphylococcus aureus [5]): 0.013 µg/mL (≈ 0.0331 µM); MIC (Streptococcus pyogenes [8]): 0.05 µg/mL (≈ 0.127 µM)
CCNCC1CCN(c2cc3c(cc2F)c(=O)c(C(=O)O)cn3C2CC2)C1 (centres undefined)			3							0.013 (≈ 0.0348 µM)		5			
